# In all, about 330,000 compounds went through this assay and about 2,400 (0.73%) were called active. This is one part of a sample in which actives are shown more often than they occur. Rule for the calls: active = inhibition of at least 40% at 20 µM; inactive = the rest.
# Target: Apoptotic protease-activating factor 1 (Homo sapiens) (UniProt O14727)
# Experiment: blockers of Apaf-1-driven caspase-3 activation – biochemical, DEVD-Rh110 fluorescence, uHTS, primary screen (AID 489030);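 note: plate controls were DMSO wells for no effect and DEVD-CHO caspase inhibitor wells for full effect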
# Details: reconstituted apoptosome caspase-3 activity, at 20 µM, active compounds read high
# Procedure, shortened: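 Material: reconstituted apoptosome with Apaf-1, cytochrome c, caspase-9, procaspase-3, dATP; medium: pH 7.5 Hepes buffer with CHAPS, BSA, DTT; also added: cytochrome c and DEVD-Rh110 substrate; timing: 30 min plus 50 min, RT; signal: Rh110 fluorescence intensity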
# Apoptotic protease-activating factor 1 (Homo sapiens), sequence (O14727 whole entry, looked up): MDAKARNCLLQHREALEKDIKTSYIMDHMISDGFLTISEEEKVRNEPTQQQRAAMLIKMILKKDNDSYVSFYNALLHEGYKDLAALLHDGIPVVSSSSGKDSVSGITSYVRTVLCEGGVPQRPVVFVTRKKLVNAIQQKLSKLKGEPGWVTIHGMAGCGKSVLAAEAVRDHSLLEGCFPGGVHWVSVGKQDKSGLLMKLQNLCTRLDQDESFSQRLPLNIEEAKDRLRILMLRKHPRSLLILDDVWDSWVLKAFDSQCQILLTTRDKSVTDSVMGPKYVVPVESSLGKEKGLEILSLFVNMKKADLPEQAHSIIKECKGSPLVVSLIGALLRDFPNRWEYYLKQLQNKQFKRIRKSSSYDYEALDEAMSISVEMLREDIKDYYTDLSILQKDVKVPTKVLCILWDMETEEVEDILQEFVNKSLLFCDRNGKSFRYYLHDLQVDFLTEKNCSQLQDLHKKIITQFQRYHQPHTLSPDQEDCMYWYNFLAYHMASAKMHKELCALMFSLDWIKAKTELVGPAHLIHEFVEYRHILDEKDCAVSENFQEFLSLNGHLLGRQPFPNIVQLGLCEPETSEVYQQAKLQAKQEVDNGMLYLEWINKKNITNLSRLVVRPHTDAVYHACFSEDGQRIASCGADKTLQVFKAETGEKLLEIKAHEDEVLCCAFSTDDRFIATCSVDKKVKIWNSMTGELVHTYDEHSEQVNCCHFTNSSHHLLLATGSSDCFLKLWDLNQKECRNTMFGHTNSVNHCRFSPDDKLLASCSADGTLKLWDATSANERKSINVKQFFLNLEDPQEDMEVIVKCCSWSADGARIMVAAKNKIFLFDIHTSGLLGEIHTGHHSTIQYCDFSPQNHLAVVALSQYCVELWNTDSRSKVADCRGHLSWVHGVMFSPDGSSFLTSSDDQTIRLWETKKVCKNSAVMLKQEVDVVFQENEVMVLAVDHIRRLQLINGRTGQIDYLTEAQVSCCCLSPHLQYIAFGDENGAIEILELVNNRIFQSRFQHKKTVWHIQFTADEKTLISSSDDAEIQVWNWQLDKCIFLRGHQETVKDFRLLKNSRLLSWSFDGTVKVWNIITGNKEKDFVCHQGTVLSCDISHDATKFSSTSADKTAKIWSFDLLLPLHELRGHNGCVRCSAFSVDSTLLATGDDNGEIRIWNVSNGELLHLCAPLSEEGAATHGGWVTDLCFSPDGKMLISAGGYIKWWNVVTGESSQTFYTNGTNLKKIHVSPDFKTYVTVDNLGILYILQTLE
row,Structure (SMILES),inhibition
1,O=C(C1CCN(c2nnc(-n3cccc3)s2)CC1)N1CCc2ccccc2C1,6.9% (inactive)
2,CCC(=O)c1ccc(OCC(=O)Nc2ccc(N3CCCCC3)cc2)cc1,-8.58% (inactive)
3,Cc1ccc(-c2nc(-c3cccnc3)sc2CC(=O)Nc2ccc(C)c(Cl)c2)cc1,19% (inactive)
4,Oc1ccc(/C=N/N(Cc2ccccc2)c2ccccc2)cc1,8.85% (inactive)
5,CCOC(=O)COn1c(=O)c(-c2ccc(OCC)cc2)[n+]([O-])c2ccccc21,9.6% (inactive)
6,Cc1ccsc1/C=N/n1c(=S)[nH]nc(C)c1=O,2.31% (inactive)
7,CCOC(=O)N1CCN(C(=O)COCc2cc(-c3ccc4c(c3)OCO4)on2)CC1,15.6% (inactive)
8,COc1ccccc1-c1sc2ccccc2c1-c1ccc(Br)nc1,14.2% (inactive)
9,C#CCOCCOCCOCCNc1nc(N2CCN(C(=O)CCCCCCCCCCNC(=O)[C@H]([C@@H](C)CC)n3cc(CCCCN=C(N)N)nn3)CC2)nc(N2CCN(C(=O)CCCCCCCCCCNC(=O)[C@H](CO)n3cc(CCCSC)nn3)CC2)n1,59.2% (active)
10,Clc1ccc(C2=CSC3=Nc4cccc5cccc(c45)N23)cc1,90% (active)
11,ON=C1/C(=N\O)CC2(C/C1=N/O)OCCO2,-16% (inactive)
12,CCN(CC(=O)NCc1cccs1)C(=O)c1ccccc1F,-6.38% (inactive)
13,Cc1noc(C)c1CSc1nnc2ccc3ccccc3n12,-5% (inactive)
14,O=C1NC(c2ccc(-c3ccccc3[N+](=O)[O-])o2)C(C(=O)c2ccc(Cl)cc2)C(O)(C(F)(F)F)N1 (centres undefined),36.8% (inactive)
15,COc1ccc(NC(=O)CCNS(=O)(=O)c2ccc3c(c2)c(=O)n(C)c(=O)n3C)cc1OC,-6.12% (inactive)
16,COC(=O)c1ccccc1NC(=O)CN(Cc1ccccc1)S(C)(=O)=O,-17.6% (inactive)
17,CCCNC(=O)c1ccc(N2CCC3(CC2)CC(c2cccc(Br)c2)=NO3)c(NC(=O)c2ccco2)c1,14.2% (inactive)
18,Cc1ccc2c(c1)C1CN(C)CCC1N2S(=O)(=O)c1ccc(Oc2ccc([N+](=O)[O-])cc2)cc1 (centres undefined),59.9% (active)
19,COCCNC(=O)Nc1ccc2nc(-c3ccco3)c(-c3ccco3)nc2c1,64.8% (active)
20,CC(C)CC[n+]1ccn(C2=C([O-])c3ccccc3C(=O)/C2=N\S(=O)(=O)c2ccccc2)c1,55.3% (active)
21,NC(N)=NCCCc1cn(CC(=O)N2CCNCC2)nn1,40.2% (active)
22,O=c1ccc2cc(S(=O)(=O)NCCCc3ccccc3)ccc2[nH]1,0.38% (inactive)
23,CC(C)[C@@H](NC(=O)OC(C)(C)C)C(=O)NCC1CCC(C(=O)N[C@@H](Cc2ccccc2)C(=O)O)CC1 (some centres undefined),2.34% (inactive)
24,Cc1nnc(Sc2nc3c(c(=O)[nH]c(=O)n3C)n2Cc2ccccc2)s1,21% (inactive)
25,CCOC(=O)c1sc(C)c2c1NC(C)(c1cccc3ccccc13)NC2=O (centres undefined),28% (inactive)
26,CC(C)Cc1nnc(NC(=O)CCNC(=O)c2ccccc2Cl)s1,12% (inactive)
27,O=C(NCC1CC1)c1onc(CSc2ccccc2)c1C(=O)NCC1CC1,14.7% (inactive)

row,Structure (SMILES),inhibition
1,CCSc1sc(CC)cc1C=O,-7.54% (inactive)
2,COc1ccc2sc(N(CCCN(C)C)C(=O)c3ccc(S(=O)(=O)N(C)C4CCCCC4)cc3)nc2c1,24% (inactive)
3,COc1cccc(C(=O)NCCS(=O)(=O)NCC2CCCO2)c1 (centres undefined),-2.68% (inactive)
4,Cc1ccc(S(=O)(=O)c2c(N)n(C)c3nc4ccccc4nc23)cc1,-405% (inactive)
5,S=C(NCc1ccco1)NCc1ccccc1Cl,10.3% (inactive)
6,N#CCc1c(C#N)c(N)nc(N2CCCC2)c1C#N,-2.29% (inactive)
7,COc1ccc(-n2nc3c(N4CCC(C(=O)NCc5ccccc5)CC4)nnc(C)c3c2C)cc1,7.29% (inactive)
8,Cc1ccc(OCCNC(=O)CCNS(=O)(=O)c2ccc(Br)cc2)cc1,11.6% (inactive)
9,Cc1nn2cc(-c3ccc(Cl)cc3)cnc2c1Br,-6.41% (inactive)
10,COc1ccccc1C(=O)N1C(CC(=O)Nc2ccccc2C)C(=O)NC2CCCCC21 (centres undefined),-7.88% (inactive)
11,OCCn1c(-c2ccccc2)csc1=Nc1ccccc1,16.7% (inactive)
12,Cc1cc(N2CCCC2)ccc1NC(=O)COc1ccc(Cl)cc1,62.2% (active)
13,CN(C)CCCN(Cc1cc2cc3c(cc2[nH]c1=O)OCCO3)C(=O)NC1CCCCC1,2.55% (inactive)
14,Cc1ccc(S(=O)(=O)N2CCN(c3ccccc3)CC2)cc1C,14.9% (inactive)
15,C=CCOc1c(Br)cc(/C=N\n2nnnc2N)cc1OC,2.56% (inactive)
16,O=C1COc2ccc(S(=O)(=O)Nc3ccc(OC(F)(F)F)cc3)cc2N1,11.8% (inactive)
17,COC1=C(N2CCOCC2)C(=O)c2ccccc2C1=O,65.8% (active)
18,Cc1cc(NC(=O)C(C)SCC(=O)Nc2ccccc2N2CCCCC2)no1 (centres undefined),18.8% (inactive)
19,CCCCNC(=O)C(C)N(CCN(C)C)C(=O)CCCN1C(=O)NC(c2ccc(Cl)cc2)C(C(=O)OCc2ccccc2)=C1C (centres undefined),57.1% (active)
20,COc1ccc(CCNC(=O)CN(c2ccccc2)S(C)(=O)=O)cc1,4.78% (inactive)
21,CC(=O)N1N=C(c2ccncc2)OC1(Cc1ccccc1)Cc1ccccc1,3.9% (inactive)
22,O=C(Nc1cccc(Cl)c1Cl)c1ccccc1NC(=O)C1CC=CCC1C(=O)O (centres undefined),-3.06% (inactive)
23,O=C(O)COCC(=O)NCc1csc2ccc(Cl)cc12,-14.6% (inactive)
24,O=C(NN1C(=O)C2C3C=CC(C4CC34)C2C1=O)c1ccc(Cl)cc1 (centres undefined),5.04% (inactive)
25,CN(C)/C(CN1CCCCC1)=C1\N=C(c2ccccc2)OC1=O,-0.998% (inactive)
26,CCc1cc(C(=O)OC)c(NC(=O)CC2Sc3ccc(C(F)(F)F)cc3NC2=O)s1 (centres undefined),22.8% (inactive)
27,CCN(c1ccc2c(c1)OCO2)S(=O)(=O)c1cc(Br)cc2c1N(C(=O)C1CC1)CC2,21.5% (inactive)

row,Structure (SMILES),inhibition
1,CC1(C)CC(=O)C2=C(C1)NCN(CCCN1CCOCC1)C2,4.48% (inactive)
2,CCOC(=O)c1ccc(Nc2cc3ccccc3c(=O)[nH]2)cc1,92.5% (active)
3,O=C(CCC(=O)c1ccccc1)NCc1cccc(C(F)(F)F)c1,6.79% (inactive)
4,CC(CN1CCOCC1)OC(=O)c1ccc(C(C)(C)C)cc1 (centres undefined),15.5% (inactive)
5,O=C(OCc1ccccc1F)c1ccc2c(c1)OCCO2,9.05% (inactive)
6,Cc1ccc(-c2cccc([C@H]3[C@@H]4C=CC[C@@H](C)[C@@H]4C(=O)N3Cc3ccccc3)c2)cc1,19.9% (inactive)
7,CC(C)[C@@H]1COC(c2cccc(C3=N[C@H](C(C)C)CO3)c2)=N1,9.42% (inactive)
8,OCCNc1nc(Nc2ccc(Cl)c(Cl)c2)nc2ccccc12,24.2% (inactive)
9,CCN(CC(=O)NCc1cccs1)C(=O)c1cccc(S(=O)(=O)Nc2ccccc2OC)c1,60.2% (active)
10,CCCCN(CC)CCNC(=O)c1[nH]c(C)c(C(C)=O)c1C,2.1% (inactive)
11,COc1ccc(/C=C2/C(=O)N(c3ccccc3)N=C2C)c(OC)c1,80.1% (active)
12,C/C(=N\NC(=O)c1ccccc1F)c1ccccn1,-4.33% (inactive)
13,O=C1c2ccccc2-c2ncnc3c(N4CCOCC4)cc(N4CCOCC4)c1c23,11.8% (inactive)
14,CC(=O)Nc1ccc(Nc2cc(C)nc(Nc3ccc(NC(C)=O)cc3)n2)cc1,46.2% (active)
15,CC(=O)c1c(C)[nH]c(C(=O)OCC(=O)NCCC(C)C)c1C,-7.2% (inactive)
16,CCOC(=O)C1CCCN(C(=O)c2cccc(S(=O)(=O)N3CCOCC3)c2)C1 (centres undefined),-8.74% (inactive)
17,O=C(/C=C/c1ccc([N+](=O)[O-])cc1)NCCSCc1ccco1,-3.53% (inactive)
18,COCCNC(=O)c1snc2ccc(Cl)cc12,-26% (inactive)
19,CCCCNC(=O)C(C)N(CCN(C)C)C(=O)CCCCCN1C(=O)NC(c2ccc(Cl)cc2)C(C(=O)OCc2ccccc2)=C1C (centres undefined),67.1% (active)
20,COc1ccc(Cl)cc1N(CC(=O)N/N=C/c1ccc(OCC(N)=O)cc1)S(C)(=O)=O,9.06% (inactive)
21,COCCC(=O)Nc1ccc2c(c1)CN(C(=O)CCOC)CC2,-12.8% (inactive)
22,COC(=O)c1ccc(S(=O)(=O)N2CCC(c3nc4ccccc4o3)CC2)cc1,-25.7% (inactive)
23,Cc1ccc(F)cc1NC(=O)Cc1nn(C)c(=O)c2ccccc12,-8.15% (inactive)
24,CCN1C(=O)c2cccc3c(N)ccc1c23,97.1% (active)
25,COc1ccc(/C=C/c2c(-c3cccc(C)c3)oc3ccc(-c4ccc5c(c4)OCO5)cc23)cc1,-2.24% (inactive)
